Experiments:
Leishmania amazonensis [1] = test: Antileishmanial activity against amastigote stage of Leishmania amazonensis WHOM/BR/75/JOSEFA infected in BALB/c mouse peritoneal macrophages after 72 hrs by Geimsa staining-based light microscopy; type: functional, organism-based
Leishmania amazonensis [2] = test: Antileishmanial activity against promastigote stage of Leishmania amazonensis WHOM/BR/75/JOSEFA after 72 hrs by hemocytometry; type: functional, organism-based
[3] = Selectivity ratio of CC50 for monkey LLC-MK2 cells to IC50 for amastigote stage of Trypanosoma cruzi Y; type: ADME, cell-based; details: read-out: Ratio CC50/IC50
[4] = Selectivity ratio of CC50 for monkey LLC-MK2 cells to EC50 for trypomastigote stage of Trypanosoma cruzi Y; type: ADME, cell-based; details: read-out: Ratio CC50/EC50
[5] = Selectivity ratio of CC50 for BALB/c mouse peritoneal macrophages to IC50 for amastigote stage of Leishmania amazonensis WHOM/BR/75/JOSEFA
[6] = Selectivity ratio of CC50 for monkey LLC-MK2 cells to IC50 for epimastigote stage of epimastigote stage of Trypanosoma cruzi Y
Trypanosoma cruzi [7] = test: Antitrypanosomal activity against trypomastigote stage of Trypanosoma cruzi Y infected in monkey LLC-MK2 cells after 96 hrs by Pizzi-Brener method; type: functional, organism-based
[8] = Selectivity ratio of CC50 to IC50 for promastigote stage of Leishmania amazonensis WHOM/BR/75/JOSEFA; design: reference not given here
[9] = Selectivity ratio of CC50 for mouse J774A1 cells to IC50 for promastigote stage of Leishmania amazonensis WHOM/BR/75/JOSEFA; type: ADME, cell-based, J774.A1; details: read-out: Ratio CC50/IC50
Trypanosoma cruzi [10] = test: Antitrypanosomal activity against epimastigote stage of Trypanosoma cruzi Y after 96 hrs by hemocytometry; type: functional, organism-based
Procedure, shortened: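 Log-phase parasites (promastigotes 3-day, Warren's medium + 10% FBS, 25°C; epimastigotes 4-day, LIT + 10% FBS, 28°C) seeded at 1 × 10^6 cells/mL with compound (0.1-100 µM; DMSO ≤1%). Promastigotes read at 72 h, epimastigotes at 96 h, by hemocytometer counting. IC50 by nonlinear regression.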

[11] = Selectivity ratio of CC50 for monkey LLC-MK2 cells to IC50 for epimastigote stage of epimastigote stage of Trypanosoma cruzi Y; type: ADME, cell-based; details: read-out: Ratio CC50/IC50
Trypanosoma cruzi [12] = test: Antitrypanosomal activity against amastigote stage of Trypanosoma cruzi Y infected in monkey LLC-MK2 cells after 96 hrs by Geimsa staining-based light microscopy; type: functional, organism-based; details: LLC-MK2, 96 h
Procedure, shortened: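 LLCMK2 monolayers (2.5 x 10^5 cells/mL, 24 h, 37 °C, 5% CO2) infected with trypomastigotes at 10 per host cell for 24 h, washed, treated with compound (0.1 to 50 μM) 96 h. Methanol-fixed, Giemsa-stained, 200 cells counted; survival index (% infected × amastigotes/cell); IC50 by nonlinear regression.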

Trypanosoma cruzi [13] = test: Antitrypanosomal activity against trypomastigote stage of Trypanosoma cruzi Y infected in monkey LLC-MK2 cells after 24 hrs by Pizzi-Brener method; type: functional, organism-based; details: LLC-MK2, 24 h
Procedure, shortened: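 Trypomastigotes harvested from infected LLCMK2 culture supernatant, 1 × 10^7 cells/mL with compound (0.1-50 µM), 24 h at 37°C, 5% CO2. Viability by motility (Pizzi–Brener); EC50 by nonlinear regression.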

Trypanosoma cruzi [14] = test: Antitrypanosomal activity against amastigote stage of Trypanosoma cruzi

CCCCNc1nc2ccc(OC)cc2nc1S(C)(=O)=O
IC50 (Leishmania amazonensis [1]): 12.9 µM
IC50 (Leishmania amazonensis [2]): 2.5 µM
selectivity ratio [3]: 27.3
selectivity ratio [4]: 10
Ratio CC50/IC50 [5]: 3.3
selectivity ratio [6]: 108
EC50 (Trypanosoma cruzi [7]): 39.2 µM
selectivity ratio [8]: 17.1
selectivity ratio [9]: 17.1
IC50 (Trypanosoma cruzi [10]): 3.6 µM
selectivity ratio [11]: 108
IC50 (Trypanosoma cruzi [12]): 14.3 µM

COc1ccc2nc(NCCO)c(S(C)(=O)=O)nc2c1
IC50 (Leishmania amazonensis [1]): 17.3 µM
IC50 (Leishmania amazonensis [2]): 2.9 µM
selectivity ratio [3]: 1.8
selectivity ratio [4]: 2
Ratio CC50/IC50 [5]: 2.2
selectivity ratio [6]: 25.2
EC50 (Trypanosoma cruzi [7]): 35.7 µM
selectivity ratio [8]: 13.3
selectivity ratio [9]: 13.3
IC50 (Trypanosoma cruzi [10]): 2.9 µM
selectivity ratio [11]: 25.2
IC50 (Trypanosoma cruzi [12]): 40.5 µM

COc1ccc2nc(NC3CCCCC3)c([S+](C)[O-])nc2c1 (centres undefined)
IC50 (Leishmania amazonensis [1]): 7.3 µM
IC50 (Leishmania amazonensis [2]): 2.5 µM
selectivity ratio [3]: 19.5
selectivity ratio [4]: 7.1
Ratio CC50/IC50 [5]: 2.8
selectivity ratio [6]: 72.8
EC50 (Trypanosoma cruzi [7]): 25.4 µM
selectivity ratio [8]: 8
selectivity ratio [9]: 8
IC50 (Trypanosoma cruzi [10]): 2.5 µM
selectivity ratio [11]: 72.8
IC50 (Trypanosoma cruzi [12]): 9.3 µM

O=C(Cn1ccnc1[N+](=O)[O-])NCc1ccccc1 [BENZNIDAZOLE]
EC50 (Trypanosoma cruzi [13]): 3.4 µM
IC50 (Trypanosoma cruzi [10]): 8.1 µM
IC50 (Trypanosoma cruzi [14]): 26.1 µM
